From ChEMBL document CHEMBL1148387, “DNA-targeted 1,2,4-benzotriazine 1,4-dioxides: potent analogues of the hypoxia-selective cytotoxin tirapazamine” (J Med Chem, 2004)

How the values were obtained:
HT-29 [1] = test: Concentration required to kill aerobic HT-29 human colon carcinoma cells in vitro; assay type: functional, cell-based
Summary of the method: (§1)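 HT-29 cells tested simultaneously under oxic and hypoxic conditions in a 96-well SRB proliferation assay; TPZ internal control at front and back of assay (n = 2); 8-methyl-5-nitroquinoline second control confirming strict hypoxia. IC50 pooled from seven independent experiments as interexperimental means (mean ± SEM, n ≥ 2).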

SCC-7 [2] = test: Concentration required to kill hypoxic mouse SCCVII cells in vitro; assay type: functional
Summary of the method: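 Mouse SCCVII tumour cells exposed to drug for 1 h under hypoxic (anoxic) conditions; clonogenic survival; C10 = concentration reducing plating efficiency to 10% of controls. Values corrected for interexperimental variation in hypoxia using TPZ internal standard: C10(calc) = C10(meas) × [C10(TPZ,mean)/C10(TPZ,meas)].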

[3] = Hypoxic cytotoxicity ratio was measured as C10 aerobic/C10 hypoxic; assay type: functional
Summary of the method: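 Mouse SCCVII cells, 1 h drug exposure under aerobic and hypoxic conditions in the same experiment, clonogenic survival; intraexperimental ratio C10(aerobic)/C10(hypoxic), C10 being the concentration giving 10% plating efficiency of controls.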

HT-29 [4] = test: Concentration required to kill hypoxic HT-29 human colon carcinoma cells in vitro; assay type: functional, cell-based; summary of the method: as §1
[5] = Hypoxic cytotoxicity ratio was measured as IC50 aerobic/IC50 hypoxic; assay type: functional
Summary of the method: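 HT-29 cells, SRB proliferation assay with each compound run simultaneously under aerobic and hypoxic conditions; intraexperimental ratio IC50(aerobic)/IC50(hypoxic).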

SCC-7 [6] = test: Concentration required to kill aerobic mouse SCCVII cells in vitro; assay type: functional
Summary of the method: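 Mouse SCCVII tumour cells exposed to drug for 1 h under aerobic conditions; clonogenic survival read-out; C10 = concentration reducing plating efficiency to 10% of controls (one-log kill).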

| Compound | IC50 (HT-29 [1]) | C10 (SCC-7 [2]) | Ratio [3] | IC50 (HT-29 [4]) | Ratio [5] | C10 (SCC-7 [6]) |
| --- | --- | --- | --- | --- | --- | --- |
| [O-][n+]1nc(NCCCCCCNc2c3ccccc3nc3ccccc23)[n+]([O-])c2ccccc21 | 620 nM | 0.61 µM | 15.7 | 16 nM | 39.7 | 9.6 µM |
| Cc1cccc2nc3cccc(C(=O)NCCCN(C)CCCNc4n[n+]([O-])c5ccccc5[n+]4[O-])c3nc12 | 560 nM | 0.35 µM | 21.1 | 18 nM | 31 | 7.4 µM |
| CN(CCNC(=O)c1cccc2cc3ccccc3nc12)CCNc1n[n+]([O-])c2ccccc2[n+]1[O-] | 15700 nM | 0.93 µM | 431 | 180 nM | 87 | 400 µM |
| CN(CCCNC(=O)c1cccc2cccnc12)CCCNc1n[n+]([O-])c2ccccc2[n+]1[O-] | 36300 nM | 6.5 µM | 13.9 | 590 nM | 61.2 | 90 µM |
| CN(CCCNC(=O)c1cccc2cc3ccccc3nc12)CCCNc1n[n+]([O-])c2ccccc2[n+]1[O-] | 5350 nM | 0.82 µM | 51.5 | 43 nM | 124 | 42 µM |
| CN(CCCNC(=O)c1cccc2nc3ccccc3nc12)CCCNc1n[n+]([O-])c2ccccc2[n+]1[O-] | 590 nM | 1.07 µM | 8.8 | 120 nM | 4.9 | 9.4 µM |
| Nc1n[n+]([O-])c2ccccc2[n+]1[O-] [TIRAPAZAMINE] | 387000 nM | 10.2 µM | 258 | 6200 nM | 62 | 2644 µM |
| O=C(NCCNCCNc1n[n+]([O-])c2ccccc2[n+]1[O-])c1cccc2cc3ccccc3nc12 | 7800 nM | 1.16 µM | 48.2 | 79 nM | 98.6 | 56 µM |
| O=C(NCCOCCNc1n[n+]([O-])c2ccccc2[n+]1[O-])c1cccc2cc3ccccc3nc12 | 72500 nM | 12.4 µM | 50.8 | 5700 nM | 12.8 | 630 µM |
| O=C(NCCCNCCCNc1n[n+]([O-])c2ccccc2[n+]1[O-])c1cccc2cc3ccccc3nc12 | 5700 nM | 0.51 µM | 12.5 | 65 nM | 87.5 | 6.4 µM |
| Cc1cccc2cc3cccc(C(=O)NCCCN(C)CCCNc4n[n+]([O-])c5ccccc5[n+]4[O-])c3nc12 | 8400 nM | 0.18 µM | >167 | 95 nM | 88.4 | >30 µM |
| CN(CCCNC(=O)c1cccc2ccc(-c3ccncc3)nc12)CCCNc1n[n+]([O-])c2ccccc2[n+]1[O-] | 12000 nM | 1.79 µM | 7.8 | 110 nM | 107 | 14 µM |
